Screens from PubChem.
Rows were chosen to be rich in hits. Some 3.1% of all compounds tested hit in one or more screens of this group.
HIV Env fusion – inhibitors of HIV Env-mediated cell fusion. HeLa-JRFL Env/CEM21 cell fusion, luciferase. inhibition, % at 12.3 µM. actives 1.1% (n = 360,000);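 active means mean replicate inhibition score of at least 50 and every replicate individually at or above 50; inconclusive means only one of the two criteria met; inactive means mean below 50 and not all replicates reaching 50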
FGF22 binding – binders of recombinant human FGF22 by thermal shift | activity (Tm shift, normalised), % at 9.99 µM | actives 1.5% (n = 340,000) | AID 651658 | SYPRO orange fluorescence; percent of sucrose octasulfate shift, DMSO zero | Q9HCT0;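 active means mean Tm shift, scaled 0 neutral to 100 positive control, at about 1.3% or above, every replicate too, limit read from the data; inconclusive means no clear call, values can overlap the other calls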
Target sequence (Q9HCT0 whole entry, looked up): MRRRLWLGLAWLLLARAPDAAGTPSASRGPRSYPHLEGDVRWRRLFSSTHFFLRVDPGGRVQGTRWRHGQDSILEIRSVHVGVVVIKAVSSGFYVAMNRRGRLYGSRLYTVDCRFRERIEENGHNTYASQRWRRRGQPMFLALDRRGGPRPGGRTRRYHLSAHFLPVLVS
EWS-Fli block – EWS/Fli transcriptional activity inhibition | actives 0.67% (n = 350,000) | AID 651661 | inhibition, % at 12.6 µM | A673 NR0B1-luciferase reporter, viability-normalised;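 active means mean inhibition of at least 50% after viability correction, with every replicate also passing that limit; inconclusive means mean reaches 50% but only one of two replicates passes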;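 further: firefly luciferase signal divided by Alamar Blue viability fluorescence both relative to DMSO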
PAX8 inh HTS – inhibitors of PAX8 transcriptional activity in RMG-I cells; actives 1.2% (n = 360,000); RMG-I TPO-luciferase reporter, SteadyGlo, 24 h; inhibition, % at 12.6 µM;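 active means mean replicate inhibition at least 60% with every replicate also reaching 60%; inconclusive means only one of the two criteria is met; inactive means mean below 60% and not all replicates reaching 60%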;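 further: luciferase light reporting Pax8 driven TPO promoter activity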
PGC1a acetyl inh – lowers PGC1a acetylation signal in U2OS cells. AlphaScreen anti-acetyl-lysine; with virally co-expressed GCN5 acetyltransferase. inhibition, % at 15.6 µM. actives 0.17% (n = 350,000). AID 651687;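 active means every replicate shows inhibition of at least 40%; inconclusive means mean inhibition at least 40% but some replicate below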
FN deposition inh – fibronectin deposition inhibition; AH1F fibroblasts, Alexa488-fibronectin deposition fluorescence, overnight; inhibition, % at 12.6 µM; actives 0.086% (n = 350,000);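 active means mean inhibition across replicates of 30% or more, regardless of how many single replicates reach that level; inconclusive means mean under 30% yet at least half of replicates reach 30%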
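Measured by – fluorescence 485/525 nm · System – AH1F fibroblast monolayer, labelled fibronectin deposition · Amount – 10000 cells per well · Buffer or medium – serum-reduced DMEM (2% serum) · Doses – single dose, pinned · Also added – fluorescent fibronectin at 24 nM final · Schedule – 1 h cell attachment, overnight exposure to compound and label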
Numbers stand for hits; n = inactive; u = inconclusive; x = no result given; ! = not confirmed by another sample; [ ] = another dose, or the depositor's remark.

SMILES	HIV Env fusion	FGF22 binding	EWS-Fli block	PAX8 inh HTS	PGC1a acetyl inh	FN deposition inh
C[C@H]1CCCCO[C@@H](CN(C)C(=O)Nc2ccc3c(c2)OCO3)[C@@H](C)CN([C@@H](C)CO)C(=O)c2cc(NC(=O)Nc3ccccc3)ccc2O1	n	n	n	n	n	n
COc1cc2oc(=O)cc(-c3ccc(-c4ccc(OC(F)(F)F)cc4)cc3)c2c(OC)c1OC	n	n	n	n	n	x
CC[C@]12c3[nH]c4ccc(Cl)cc4c3CCN1C(=O)[C@@H](CC(=O)NCC13CC4CC(CC(C4)C1)C3)C[C@@H]2C(=O)N1CCN(C(=O)C2CC2)CC1	57.7	n	n	n	n	x
Cn1cc(CN2CCN(CCO)CC2)c(-c2ccc(Oc3ccccc3)cc2)n1	n	43.5	n	n	n	n
COc1cc(-c2noc(C)c2/C=C/c2ccc(OC(C)=O)cc2)cc(OC)c1OC	x	n	64	69	n	n
CCNC(=O)C[C@H]1CC[C@@H]2[C@H](COC[C@H](O)CN2C(=O)c2cc(Cl)cc(Cl)c2)O1	x	n	x	x	n	n
Cc1ccc(S(=O)(=O)N(C)C[C@H]2Oc3c(NC(=O)Nc4ccccc4)cccc3C(=O)N([C@@H](C)CO)C[C@@H]2C)cc1	n	n	n	n	n	x
CO[C@@H]1CN(C)C(=O)c2ccc(NC(=O)c3ccc(-c4ccccc4)cc3)cc2OC[C@@H](C)NC[C@H]1C	x	n	n	68	n	40
O=C1OC[C@@H]2CCCN2C(=O)[C@@H](CC(=O)N(CCO)Cc2ccccc2)C/C=C\C[C@@H]1Cc1ccc(F)cc1	x	44.3	n	n	x	n
C[C@H]1CN([C@@H](C)CO)C(=O)c2cccc(NC(=O)Nc3ccc4c(c3)OCO4)c2O[C@@H]1CN(C)C(=O)Nc1ccccc1	n	n	n	n	n	x
COc1ccc(CCN(Cc2cccs2)S(=O)(=O)c2ccc(-n3cnnn3)cc2)cc1OC	86	x	x	n	n	n
C[C@@H]1CN([C@@H](C)CO)C(=O)Cc2cc(NC(=O)Nc3ccc(C(F)(F)F)cc3)ccc2O[C@H]1CN(C)Cc1ccc(C(F)(F)F)cc1	56.5[16.7 µM]	n	n	64.4	n	x
CC(=O)c1cccc(Nc2c3c(nc4ccccc24)CCC3)c1	n	n	56.5	n	n	n
Cc1ccccc1Cc1c(C)nc2c(C(=O)N3CCN(Cc4ccc5c(c4)OCO5)CC3)cnn2c1C	60	x	x	x	n	x
Cc1occc1C(=O)Nc1sccc1C(N)=O	n	n	n	n	n	x
C[C@H]1CN([C@@H](C)CO)C(=O)c2cc(NC(=O)CCC(F)(F)F)ccc2O[C@@H]1CN(C)CC1CCCCC1	n	n	n	n	n	n
CON(C)c1nc(OCCNC(=O)OCc2ccc(Cl)cc2Cl)nc(N(C)C)n1	139	x	x	x	x	n
C[C@H](CO)N1C[C@H](C)[C@H](CN(C)S(C)(=O)=O)Oc2ccc(NC(=O)CCC(F)(F)F)cc2CC1=O	n	n	n	n	n	x
C[C@H](CO)N1C[C@H](C)[C@H](CN(C)C)Oc2cc(-c3cccc(F)c3)ccc2S1(=O)=O	n	n	n	x	n	n
COc1ccc(OC)c(-c2cc(C3CCN(c4cc(Cl)nc(N)n4)CC3)[nH]n2)c1	63	x	x	x	n	n
COCC(=O)N(C)C[C@@H]1Oc2cc(C#CCC3CCCC3)ccc2S(=O)(=O)N([C@H](C)CO)C[C@@H]1C	n	n	n	n	n	x
COc1ccc(CCn2c(C3CCCCC3)nc3c(c(=O)c4ccccc4n3C)c2=O)cc1	n	n	56	n	n	n
OCC1OC(n2cnc3c(/C=C(\O)c4ccccc4)ncnc32)C(O)C1O (stereo unspecified)	55	n	n	n	n	x
Cc1c(-c2cccc(NC(=O)c3cccs3)c2)nc2ncccn12	n	n	n	n	x	n
COc1ccc(-n2nnnc2SCC(=O)NC2CCS(=O)(=O)C2)cc1 (stereo unspecified)	x	n	n	n	x	n
SMILES	HIV Env fusion	FGF22 binding	EWS-Fli block	PAX8 inh HTS	PGC1a acetyl inh	FN deposition inh
C[C@@H]1CN([C@H](C)CO)C(=O)c2cccc(NS(=O)(=O)c3cn(C)cn3)c2O[C@H]1CN(C)Cc1ccc(C(F)(F)F)cc1	n	n	n	n	n	x
CCN(CC)Cc1oc(CO)cc(=O)c1O	n	43.1	n	n	n	n
CCCC(=O)Nc1ccc2c(c1)OC[C@H](C)N(Cc1nccs1)C[C@H](C)[C@H](OC)CN(C)C2=O	x	n	n	n	n	n
COc1ccc(N2CCN(C(c3cc4cc(C)ccc4[nH]c3=O)c3nnnn3Cc3ccccc3)CC2)cc1 (stereo unspecified)	n	x	x	n	n	x
O=C(CCCOc1ccc(Cl)cc1Cl)Nc1cc(S(=O)(=O)N2CCOCC2)ccc1N1CCOCC1	79	n	n	n	x	n
C[C@@H]1CCCCO[C@H](CN(C)Cc2ccc(Cl)c(Cl)c2)[C@@H](C)CN([C@H](C)CO)C(=O)c2cc(N(C)C)ccc2O1	n	43!	n	n	n	n
C[C@@H]1CN([C@H](C)CO)C(=O)c2cc(NS(=O)(=O)c3cn(C)cn3)ccc2O[C@@H]1CN(C)Cc1ccccc1	n	n	n	n	x	x
CCOCCCNCc1cn(-c2ccc(F)cc2F)nc1-c1ccccc1C	n	43.1	n	n	n	n
CC1CCCC(C)N1/N=C/c1ccc(Cl)cc1 (stereo unspecified)	n	x	x	n	n	n
CCn1c(SCC(=O)NCCc2ccc(OC)c(OC)c2)nc2c([nH]c3ccccc32)c1=O	70.0	n	n	n	x	n
C[C@H](CO)N1C[C@H](C)[C@H](CN(C)C(=O)Nc2ccc3c(c2)OCO3)Oc2ccc(NC(=O)Cc3cn(C)c4ccccc34)cc2CC1=O	n	n	n	n	n	x
Cc1ccccc1-c1ccc2c(c1)O[C@@H](CN(C)C(=O)Nc1ccc(C(F)(F)F)cc1)[C@@H](C)CN([C@@H](C)CO)S2(=O)=O	n	n	n	n	n	n
O=C(NCCCN1CCOCC1)c1ccc(CNS(=O)(=O)c2ccc(Br)cc2)cc1	x	n	n	132	x	n
